ChEMBL document CHEMBL1128739, “Structure-activity relationships in the 8-amino-6,7,8,9-tetrahydro-3H-benz[e]indole ring system. 2. Effects of 8-amino nitrogen substitution on serotonin receptor binding and pharmacology” (J Med Chem, 1995)
The source made the active and inactive calls. The calls are words filed in the database; no cut-off is given here.

Experiments:
[1] = biological target: D(2) dopamine receptor (Rattus norvegicus, UniProt P61169); experiment: In vitro binding affinity against cloned mammalian Dopamine receptor D2 expressed in CHO cells using [3H]U-86170 as radioligand; assay type: cell-based
D(2) dopamine receptor, sequence (P61169 whole entry): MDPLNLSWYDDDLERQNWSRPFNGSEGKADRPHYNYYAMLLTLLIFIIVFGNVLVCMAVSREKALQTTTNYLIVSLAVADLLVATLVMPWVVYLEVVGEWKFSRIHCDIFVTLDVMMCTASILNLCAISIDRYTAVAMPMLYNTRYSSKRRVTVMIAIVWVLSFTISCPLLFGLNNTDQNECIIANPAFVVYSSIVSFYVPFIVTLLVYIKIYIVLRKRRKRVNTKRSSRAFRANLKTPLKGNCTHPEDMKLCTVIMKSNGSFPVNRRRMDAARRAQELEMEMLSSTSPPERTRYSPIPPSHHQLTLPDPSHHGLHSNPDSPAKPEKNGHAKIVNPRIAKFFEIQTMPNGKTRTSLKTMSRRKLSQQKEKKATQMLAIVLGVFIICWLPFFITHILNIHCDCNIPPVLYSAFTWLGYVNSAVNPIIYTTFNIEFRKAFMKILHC
Method in brief: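 Membranes from CHO cells (20-60 μg protein) in 20 mM HEPES, 10 mM MgSO4, pH 7.4. Nonspecific binding defined with excess haloperidol. 11 concentrations, each in duplicate. Incubated 1 h at room temperature, then filtered and counted. IC50 from a one-site competition fit, converted to Ki by Cheng-Prusoff.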

[2] = system: Rattus norvegicus; experiment: The compound was tested in vivo for biochemical effect against the changes in different brain area levels of DOPA in reserpinized rat limbic system at does 50 uM/kg; Inactive; assay type: functional, organism-based
Method in brief: (§1)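 Male Sprague-Dawley rats (200-300 g) pretreated with reserpine 5 mg/kg sc 18 h before. Injection volume 5 mL/kg, test solutions at neutral pH. DOPA and 5-HTP in limbic system, striatum and hemispheres measured by HPLC with electrochemical detection. Dose-response curves from four to six dose levels (n = 4) per brain area.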

[3] = system: Rattus norvegicus; experiment: In vivo changes in different brain area levels of 5-HTP in reserpinized rat corpus striatum.; assay type: functional
Method in brief: (§2)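 Male Sprague-Dawley rats (200-300 g) pretreated with reserpine 5 mg/kg sc 18 h before. Injection volume 5 mL/kg at neutral pH. Brain-region 5-HTP measured by HPLC with electrochemical detection. Dose-response curves used four to six doses, n = 4.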

[4] = system: Rattus norvegicus; experiment: The compound was tested in vivo for biochemical effect against the changes in different brain area levels of DOPA in reserpinized rat corpus striatum at dose 50 uM/kg; Inactive; assay type: functional, organism-based; method in brief: as §1
[5] = system: Rattus norvegicus; experiment: In vivo changes in different brain area levels of 5-HTP in reserpinized rat limbic system.; assay type: functional; method in brief: as §2
[6] = system: Rattus norvegicus; experiment: In vivo for biochemical effect against brain area levels of 5-HTP in reserpinized rat hemispheres (mainly cortex).; assay type: functional; method in brief: as §1
[7] = system: Rattus norvegicus; experiment: (§3) The compound was tested in vivo for biochemical effect against the changes in different brain area levels of DOPA in reserpinized rat hemispheres (mainly cortex)at does 50 uM/kg; Inactive; assay type: functional, organism-based; method in brief: as §1
[8] = biological target: 5-hydroxytryptamine receptor 1B (Homo sapiens, UniProt P28222); experiment: In vitro binding affinity against cloned mammalian 5-hydroxytryptamine 1D receptor beta expressed in CHO cells, by using [3H]5-HT as radioligand; assay type: cell-based
5-hydroxytryptamine receptor 1B, sequence (P28222 whole entry): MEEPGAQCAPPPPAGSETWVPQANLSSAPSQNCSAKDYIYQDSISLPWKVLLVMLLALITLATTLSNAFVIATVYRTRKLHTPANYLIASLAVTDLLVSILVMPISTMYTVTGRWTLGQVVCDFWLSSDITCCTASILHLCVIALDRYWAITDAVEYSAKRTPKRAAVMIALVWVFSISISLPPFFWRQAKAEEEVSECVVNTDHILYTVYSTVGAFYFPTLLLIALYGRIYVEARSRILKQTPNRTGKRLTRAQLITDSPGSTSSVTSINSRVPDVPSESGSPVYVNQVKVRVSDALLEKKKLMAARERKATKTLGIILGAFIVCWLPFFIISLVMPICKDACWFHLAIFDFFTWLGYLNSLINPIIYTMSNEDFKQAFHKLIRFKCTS
Method in brief: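 Membranes from CHO cells stably expressing the cloned receptor, made by mechanical disruption in ice-cold Tris/EDTA/EGTA pH 7.4 and differential centrifugation. [3H]serotonin at 1.7 nM in 50 mM Tris, 5 mM MgCl2, 0.1% ascorbic acid, pH 7.4. 11 drug concentrations in duplicate, 1 h at room temperature protected from light, then filtration. Excess serotonin defines nonspecific binding. One-site IC50 fit, Ki by Cheng-Prusoff.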

[9] = biological target: 5-hydroxytryptamine receptor 1D (Homo sapiens, UniProt P28221); experiment: In vitro binding affinity against cloned mammalian 5-hydroxytryptamine 1D receptor alpha expressed in CHO cells, by using [3H]5-HT as radioligand; assay type: cell-based
5-hydroxytryptamine receptor 1D, sequence (P28221 whole entry): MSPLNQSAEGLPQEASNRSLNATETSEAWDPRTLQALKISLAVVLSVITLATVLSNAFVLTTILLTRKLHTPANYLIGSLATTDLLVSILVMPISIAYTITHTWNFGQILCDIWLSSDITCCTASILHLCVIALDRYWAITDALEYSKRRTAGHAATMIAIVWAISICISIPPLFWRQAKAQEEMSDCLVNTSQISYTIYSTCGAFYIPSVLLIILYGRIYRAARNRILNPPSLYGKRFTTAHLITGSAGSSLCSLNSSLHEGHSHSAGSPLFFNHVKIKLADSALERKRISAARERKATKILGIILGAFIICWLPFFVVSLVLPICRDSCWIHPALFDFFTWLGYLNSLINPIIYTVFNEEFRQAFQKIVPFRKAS
Method in brief: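 Competition binding on CHO-cell membranes (20-60 μg protein) in 50 mM Tris, 5 mM MgCl2, 0.1% ascorbic acid, pH 7.4. Nonspecific binding defined with excess serotonin. 11 drug concentrations, each in duplicate. Incubated 1 h at room temperature, protected from light, then filtered and scintillation counted. IC50 taken from a one-site fit; Ki by Cheng-Prusoff.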

[10] = biological target: D(3) dopamine receptor (Rattus norvegicus, UniProt P19020); experiment: In vitro binding affinity against cloned mammalian Dopamine receptor D3 expressed in CHO cells by, using [3H]-spiperone as radioligand; assay type: cell-based; details: read-out: Ki
D(3) dopamine receptor, sequence (P19020 whole entry): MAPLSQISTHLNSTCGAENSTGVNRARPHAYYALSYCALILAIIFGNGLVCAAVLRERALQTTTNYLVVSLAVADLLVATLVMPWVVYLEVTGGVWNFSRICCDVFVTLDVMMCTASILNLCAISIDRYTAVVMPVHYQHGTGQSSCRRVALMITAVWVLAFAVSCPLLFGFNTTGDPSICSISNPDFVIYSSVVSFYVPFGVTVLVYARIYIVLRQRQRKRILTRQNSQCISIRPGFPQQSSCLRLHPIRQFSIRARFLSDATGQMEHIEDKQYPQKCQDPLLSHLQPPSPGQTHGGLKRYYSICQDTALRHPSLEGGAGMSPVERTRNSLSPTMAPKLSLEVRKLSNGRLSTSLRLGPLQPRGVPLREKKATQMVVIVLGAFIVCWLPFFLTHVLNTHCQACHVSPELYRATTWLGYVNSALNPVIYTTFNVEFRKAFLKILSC

[11] = system: Rattus norvegicus; experiment: The compound was tested in vivo for biochemical effect against the changes in different brain area levels of DOPA in reserpinized rat limbic system at dose 50 uM/kg; Inactive; assay type: functional, organism-based
[12] = system: Rattus norvegicus; experiment: The compound was tested in vivo for biochemical effect against the changes in different brain area levels of DOPA in reserpinized rat hemispheres (mainly cortex)at dose 50 uM/kg; Inactive; assay type: functional, organism-based
[13] = biological target: D(3) dopamine receptor (Rattus norvegicus) (UniProt P19020); experiment: The compound was tested in vitro for binding affinity against cloned mammalian Dopamine receptor D3 expressed in CHO cells by, using [3H]-spiperone as radioligand; assay type: cell-based; details: concentration not given here
D(3) dopamine receptor (Rattus norvegicus), sequence (P19020 whole entry): as above
Method in brief: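 Cloned D3 receptor came from CHO cell membranes (20-60 μg protein). These were incubated 1 h at room temperature with [3H]spiperone (123 Ci/mmol, 0.5 nM) in 20 mM HEPES, 10 mM MgCl2, 150 mM NaCl, 1 mM EDTA, pH 7.4. Excess haloperidol defined nonspecific binding. There were 11 concentrations in duplicate. After filtration and scintillation counting, IC50 came from a one-site competition fit and Ki from Cheng-Prusoff.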

[14] = system: Rattus norvegicus; experiment: The compound was tested in vivo for biochemical effect against the changes in different brain area levels of DOPA in reserpinized rat hemispheres (mainly cortex); inactive at the highest dose tested (3.1); assay type: functional, organism-based; method in brief: as §1
[15] = system: Rattus norvegicus; experiment: The compound was tested in vivo for biochemical effect against the changes in different brain area levels of DOPA in reserpinized rat limbic system at dose 12.5 uM/kg; Partial effect; assay type: functional, organism-based; method in brief: as §1
[16] = system: Rattus norvegicus; experiment: The compound was tested in vivo for biochemical effect against the changes in different brain area levels of DOPA in reserpinized rat corpus striatum at dose 12.5 uM/kg; Partial effect; assay type: functional, organism-based; method in brief: as §1
[17] = system: Rattus norvegicus; experiment: The compound was tested in vivo for biochemical effect against the changes in different brain area levels of DOPA in reserpinized rat hemispheres (mainly cortex) at dose 12.5 uM/kg; Inactive; assay type: functional, organism-based; method in brief: as §1
[18] = system: Rattus norvegicus; experiment: The compound was tested in vivo for biochemical effect against the changes in different brain area levels of DOPA in reserpinized rat limbic system; Inactive; assay type: functional, organism-based
[19] = system: Rattus norvegicus; experiment: The compound was tested in vivo for biochemical effect against the changes in different brain area levels of 5-HTP in reserpinized rat corpus striatum at does 50 uM/kg; Partial effect; assay type: functional, organism-based
[20] = system: Rattus norvegicus; experiment: The compound was tested in vivo for biochemical effect against the changes in different brain area levels of DOPA in reserpinized rat corpus striatum at does 50 uM/kg; Inactive; assay type: functional, organism-based
[21] = system: Rattus norvegicus; experiment: The compound was tested in vivo for biochemical effect against the changes in different brain area levels of 5-HTP in reserpinized rat limbic system at dose 50 uM/kg; Partial effect; assay type: functional, organism-based
[22] = system: Rattus norvegicus; experiment: The compound was tested in vivo for biochemical effect against the changes in different brain area levels of 5-HTP in reserpinized rat hemispheres (mainly cortex)at does 50 uM/kg; Partial effect; assay type: functional, organism-based
[23] = system: Rattus norvegicus; experiment: as §3; assay type: functional, organism-based; remark: listed apart in the source

Compound	Ki ([1]; read-out: Ki) [µM]	ED50 [3] [µmol/kg]	ED50 [4]	ED50 [5] [µmol/kg]	ED50 [6] [µmol/kg]	Ki [8] [µM]	Ki [10] [µM]	other results
CN(C)[C@H]1CCc2ccc3[nH]cc(C=O)c3c2C1	0.25	12.1	inactive	13.1	15.3			ED50 [2]: inactive; ED50 [7]: inactive
CCCN(CCCOc1cccc(Cl)c1)C1CCc2ccc3[nH]cc(C=O)c3c2C1 (stereo unspecified)	0.028	4.01	inactive	4.79	5.12	0.187	0.159	Ki [9]: 0.0051 µM; ED50 [11]: inactive; ED50 [12]: inactive
CN(C)[C@H]1CCc2ccc3[nH]ccc3c2C1						1.69		inhibition [13]: < 45%
CCCN(CCC)[C@@H]1CCc2ccc3[nH]ccc3c2C1								ED50 [14]: inactive
CN(C)[C@@H]1CCc2ccc3[nH]cc(C=O)c3c2C1	0.013	0.95		2.9	0.56	0.02	0.265	ED50 [15]: Weak activity; ED50 [16]: Weak activity; ED50 [17]: inactive
CCCN(CCC)CC1CCc2ccc3[nH]cc(C=O)c3c2C1 (stereo unspecified)								Ki ([1]; cho): Not Active; ED50 [18]: inactive; ED50 [19]: Weak activity; ED50 [20]: inactive; ED50 [21]: Weak activity; ED50 [22]: Weak activity; ED50 [23]: inactive
